Columns and labels:
Renin [1] = target: T1, Renin (Homo sapiens, UniProt P00797); test: Inhibitory activity against human plasma renin; type: cell-free
T1 sequence (P00797 whole entry): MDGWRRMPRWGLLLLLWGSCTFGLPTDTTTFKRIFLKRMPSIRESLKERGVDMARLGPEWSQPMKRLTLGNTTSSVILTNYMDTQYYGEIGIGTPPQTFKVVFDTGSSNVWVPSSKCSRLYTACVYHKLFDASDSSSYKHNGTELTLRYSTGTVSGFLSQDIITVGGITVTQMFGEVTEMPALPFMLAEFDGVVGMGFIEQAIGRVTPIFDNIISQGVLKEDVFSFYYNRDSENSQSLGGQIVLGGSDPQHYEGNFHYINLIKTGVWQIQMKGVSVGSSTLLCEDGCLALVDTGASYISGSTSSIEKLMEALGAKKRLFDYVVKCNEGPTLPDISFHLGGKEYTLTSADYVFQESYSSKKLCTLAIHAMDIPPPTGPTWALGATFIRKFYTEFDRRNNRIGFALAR

Renin [2] = target: T1, Renin; test: Inhibitory activity against purified recombinant human renin
[3] = Distribution coefficient at pH 7.4; type: physicochemical; settings: RP-HPLC, read-out: Log Kw
How it was run: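 Log Kw read as log D by HPLC in 20 mM MOPS buffer, pH 7.4, on an LC-ABZ column ([…]) fitted with an LC-ABZ precolumn (20x46 mm).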

IC50 (Renin [1]) [nM] | IC50 (Renin [2]) [nM] | chromatographic logD [3] | SMILES
160 | 3.3 | – | c1ccc(COCCCOc2ccc([C@H]3[C@H](COCCN4CCOCC4)CNC[C@@H]3OCc3ccc4ccccc4c3)cc2)cc1 (racemic)
1900 | 2.3 | – | O=S(=O)(O)OC[C@@H]1CNC[C@H](OCc2ccc3ccccc3c2)[C@H]1c1ccc(OCCCOCc2ccccc2)cc1 (racemic)
8200 | 820 | 4.4 | c1ccc(COCCCOc2ncc([C@H]3CCNC[C@@H]3OCc3ccc4ccccc4c3)cn2)cc1 (racemic)
7100 | 590 | 5.1 | c1ccc(COCCCOc2ccc([C@H]3CCNC[C@@H]3OCc3ccc4ccccc4c3)cn2)cc1 (racemic)
490 | 0.4 | 5.8 | c1ccc(COCCCOc2ccc([C@H]3[C@H](CSc4ccncc4)CNC[C@@H]3OCc3ccc4ccccc4c3)cc2)cc1 (racemic)
12 | 0.087 | 5.4 | COc1ccccc1COCCCOc1ccc([C@H]2CCNC[C@@H]2OCc2cc(OC)c3ccccc3c2OC)cc1 (racemic)
160 | 10 | 4.1 | COc1ccccc1COCCCOc1ncc([C@H]2CCNC[C@@H]2OCc2cc(OC)c3ccccc3c2OC)cn1 (racemic)
110 | 8 | 3.9 | COc1ccccc1COCCCOc1ccc([C@H]2CCNC[C@@H]2OCc2ccc3ccc(=O)[nH]c3c2)cc1 (racemic)
1300 | 5 | – | c1ccc(COCCCOc2ccc([C@H]3CCNC[C@@H]3OCc3ccc4ccccc4c3)cc2)cc1 (racemic)
330 | 5.1 | – | c1ccc(COCCCOc2ccc([C@H]3CCNC[C@@H]3OCc3ccc4c(c3)NCCC4)cc2)cc1 (racemic)
1400 | 6.4 | 4.9 | O[C@@H]1CNC[C@H](OCc2ccc3ccccc3c2)[C@H]1c1ccc(OCCCOCc2ccccc2)cc1 (racemic)
380 | 1.8 | – | c1ccc(COCCCOc2ccc([C@@H]3[C@@H](OCc4ccc5ccccc5c4)CNC[C@H]3OCCN3CCOCC3)cc2)cc1 (racemic)
190 | 0.92 | – | c1ccc(COCCCOc2ccc([C@H]3[C@H](Cn4cncn4)CNC[C@@H]3OCc3ccc4ccccc4c3)cc2)cc1 (racemic)
110 | 0.5 | 4.7 | COc1ccccc1COCCCOc1ccc([C@H]2CCNC[C@@H]2OCc2cc(OC)c3ccccc3c2OC)cn1 (racemic)
37 | 0.67 | 3.8 | COc1ccccc1COCCCOc1ccc([C@H]2CCNC[C@@H]2OCc2ccc3c(c2)NCCC3)cc1 (racemic)
10000 | 9 | – | O[C@H]1CNC[C@H](OCc2ccc3ccccc3c2)[C@H]1c1ccc(OCCCOCc2ccccc2)cc1 (racemic)
810 | 12 | – | c1ccc(COCCCOc2ccc([C@H]3CCNC[C@@H]3OCc3ccc4cccnc4c3)cc2)cc1 (racemic)
1400 | 22 | – | c1ccc(COCCCOc2ccc([C@H]3CCNC[C@@H]3OCc3ccc4cc(OCCN5CCOCC5)ccc4c3)cc2)cc1 (racemic)
130 | 12 | 5.6 | c1ccc(COCCCOc2ccc([C@H]3CCNC[C@@H]3OCc3ccc4ccc(OCCN5CCOCC5)cc4c3)cc2)cc1 (racemic)
160 | 4 | – | COc1ccccc1COCCCOc1ccc([C@H]2CCNC[C@@H]2OCc2ccc3cccnc3c2)cc1 (racemic)

— ChEMBL document CHEMBL1131714, “Piperidine-renin inhibitors compounds with improved physicochemical properties” (Bioorg Med Chem Lett, 1999)
